Screening data (PubChem BioAssay)
H69AR inhibit: proliferation blockers of H69AR lung cancer cells, primary screen, cell-based, human, 86K library; H69AR lung tumor viability, ATP luminescence, 72 h; stronger effect = lower value; viability, % at 10 µM; 85,000 compounds, 6% hits; AID 598, 2007;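 active means viability at or below 40%; inactive means viability above 40%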;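 further: multidrug resistant small cell line overexpressing MRP-1 efflux transporter; 100% = mean luminescence of untreated control wells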
Fibroblast inh: antiproliferative effect on LL 47 fibroblasts – human, LL 47 cells, CellTiter-Glo luminescence, primary screen; 85,000 compounds, 1.1% hits; LL 47 human lung fibroblast viability, ATP luminescence; stronger effect = lower value; viability, % at 10 µM; AID 719, 2007;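 active means viability at or below 50% in the single dose screen; inactive means viability above 50%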;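 further: compound exposure lasted 72 h before the ATP readout; 100% = median luminescence of untreated cell-only wells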
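test system = LL 47 human lung fibroblasts | amount = 1,150 fibroblasts seeded per well | medium = 15% FBS in IMEM | times = overnight cell rest, 72 h compound treatment at 37 °C | measured by = CellTiter-Glo luminescence measuring cellular ATP | read-out = viability percentage against median untreated-cell control | benchmarks = cell-only wells, no compound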
HUVEC inhibit: inhibitors of HUVEC proliferation, primary screen, cell-based, 384-well. viability, % at 10 µM (by protocol). 86,000 compounds, 1.1% hits. CellTiter-Glo luminescence, 72 h; stronger effect = lower value. AID 648, 2007;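 active means viability at or below 30%; inactive means viability above 30%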;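 further: 100% = median luminescence of DMSO-only cell control wells on each plate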
PTEN del growth: growth suppression of PTEN-null HCT116, primary screen, cell-based, CellTiter-Glo | 140,000 compounds, 1.2% hits | viability, % at 10 µM | HCT116 PTEN-null viability, 60 h; stronger effect = lower value;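 active means viability at or below a set limit, 4 SD under the median of all tested compounds, cut at about 3.7% in these data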;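 further: PTEN knockout HCT116 line with beta catenin targeted HCT116 as companion control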
HCT116 bCat-KO: primary screen for growth suppressors in beta-catenin knockout HCT116 cells (colon tumor, human) | 140,000 compounds, 1.5% hits | viability, % at 10 µM | HCT116 beta-catenin knockout viability, CellTiter-Glo, 60 h; stronger effect = lower value;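 active means viability at or under a set limit, the compound median less 4 SD, cut at about 6% in these data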;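 further: 0% = Hyamine 1622 control at 20 µM and 100% = untreated cell control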
Active calls of the source: *; x = no result shown. This excerpt belongs to a sample that is enriched for hits.

SMILES	H69AR inhibit	Fibroblast inh	HUVEC inhibit	PTEN del growth	HCT116 bCat-KO
CN1/C(=C\C(=O)CSc2nnc(NCc3ccccc3)s2)C(C)(C)c2ccccc21	x	x	x	52	59
Cc1cc(C)cc(C(=O)O/N=C(\N)c2ccc(Br)cc2)c1	34*	82	67	91	78
CS(=O)(=O)N(CC(=O)Nc1ccccc1C(=O)NCc1ccco1)c1ccc2c(c1)OCCO2	26*	86	83	31	29
Clc1cc(Cl)cc(C2=NCCC(c3ccccc3)O2)c1 (stereo unspecified)	x	x	x	80	81
CC(C)CC(=O)Nc1nc2ccc(S(=O)(=O)N3CCOCC3)cc2s1	27*	80	67	36	39
CC(=O)Nc1ccc(S(=O)(=O)NC2=C(N3CCN(Cc4ccccc4)CC3)C(=O)c3ccccc3C2=O)cc1	31*	103	7.0*	64	55
COC1=CC(=O)CC(C)C12Oc1c(Cl)c(OC)cc(OC)c1C2=O (stereo unspecified)	29*	87	92	52	60
CCOc1ccc2[nH]c(=O)c(CN(Cc3ccccc3OC)C(=O)c3ccccc3)cc2c1	27*	51	52	23	21
COc1ccc(CCn2c(N3CCOCC3)nc3c2c(=O)[nH]c(=O)n3C)cc1	25*	92	89	91	96
Cc1ccc(NC(=O)COc2ccc(/C=C3/SC(=Nc4ccccc4)N(Cc4cccnc4)C3=O)cc2)cc1	x	x	x	2.2*	2.7*
Cc1cccc(C=Nc2ccccc2C(N)=O)c1	23*	58	63	24	22
O=C(CSc1nc2ccccc2o1)Nc1nc2ccc(Br)cc2s1	x	x	x	102	96
Cc1cc(C)n(-c2nnc(C)n2/N=C/c2ccco2)n1	95	100	110	99	86
CCCCSc1nc(NCc2ccco2)c2c3c(sc2n1)COC(C)(C)C3	44	98	93	65	80
O=C(Nc1cccc(S(=O)(=O)N2CCCCC2)c1)c1ccc2ccccc2n1	x	x	x	69	67
COc1ccc(CCN(C(=S)Nc2ccccc2)C2CC(=O)N(c3ccccc3)C2=O)cc1 (stereo unspecified)	x	x	x	66	50
Cc1ccnc(NC(=O)CCCOc2cc(=O)n(C)c3ccccc23)c1	x	x	x	2.9*	5.4*
COc1ccccc1N=CC1=C(O)CC(c2ccccc2)CC1=O (stereo unspecified)	x	x	x	73	48
Cc1ccc(C(=O)O/N=C(\N)c2ccc(Br)cc2)cc1C	28*	101	85	91	89
COc1ccccc1NS(=O)(=O)c1cc(NC(=O)CNC(=O)c2ccc(C)s2)ccc1Cl	x	x	x	99	95
CC1(C)SC(=S)N(/N=C/c2ccccc2)C1N(O)C(=O)Nc1ccc([N+](=O)[O-])cc1 (stereo unspecified)	37*	86	86	49	61
Cc1cc(C)n(-c2nc3ccccc3c(=O)n2OCC(=O)OCc2ccccc2)n1	9.8*	27*	60	2.8*	4.7*
C#CCn1c(=NC(=O)c2ccc(Cl)s2)sc2cccc(OC)c21	1.5*	61	44	5	4.4*
CC(C)[C@H](NC(=O)c1cccc(S(=O)(=O)N2CCOCC2)c1)C(=O)Nc1nc2ccccc2s1	x	x	x	80	75
O=C(N/N=C/C=C/c1ccccc1)c1cccc(Br)c1	37*	77	80	57	59
SMILES	H69AR inhibit	Fibroblast inh	HUVEC inhibit	PTEN del growth	HCT116 bCat-KO
CC1CCC(C(C)C)C(OC(=O)Cn2c(-c3ccc(F)cc3)[n+](C)c3ccccc32)C1 (stereo unspecified)	x	x	x	1.5*	2.0*
CCOc1cc(N2CCOCC2)c(OCC)cc1NC(=O)COC(=O)c1ccccc1C	x	x	x	72	65
Cc1cccc(S(=O)(=O)NNC(=O)c2sc(C)nc2C)c1	x	x	x	101	92
CC(C)c1ccc(N=c2c([N+](=O)[O-])nn(-c3ccc4c(c3)OCCO4)n2O)cc1	x	x	x	87	88
COc1ccc(CN(C(=O)CO/N=C/c2ccccc2)c2ccccc2C(=O)O)cc1	x	x	x	103	92
COc1ccc(NC(=O)CCC(=O)N/N=C/c2ccc([N+](=O)[O-])s2)cc1	x	x	x	1.1*	1.4*
OCCN1CCN(C2Cc3cc(Cl)ccc3Sc3ccc(Cl)cc32)CC1 (stereo unspecified) (tested in a mixture with another compound)	8.9*	92	2.4*	44	33
COc1cccc(/C=N/n2c(N)c(S(=O)(=O)c3cccs3)c3nc4ccccc4nc32)c1OC	x	x	x	2.8*	2.1*
Cc1ccc(Nc2nc(N/N=C/c3c[nH]c4ccccc34)nc(N3CCOCC3)n2)cc1	x	x	x	2.8*	5.1*
CC1CCCC(NC(=S)Nc2ccc(SC(F)F)cc2)C1C (stereo unspecified)	9.1*	34*	47	5	8
O=c1[nH]c(CSc2nc(-c3ccc(F)cc3)cs2)nc2ccccc12	x	x	x	97	88
CCc1cccc(Nc2cc(C)nc3ncnn23)c1	89	92	94	93	91
Cc1nn(CC(=O)NCc2ccc(-n3cccn3)cc2)c(C)c1[N+](=O)[O-]	x	x	x	95	102
O=C(Nc1nnc(-c2ccc3c(c2)CCCC3)o1)c1ccc(Cl)cc1Cl	52	89	29*	52	50
COc1ccc(-c2cc(C(=O)Nc3nc4c(C)cccc4s3)c3ccccc3n2)cc1OC	x	x	x	62	72
COc1ccc(NC(=O)CSc2nc(C)c3c(c2C#N)CCCC3)cc1	100	103	102	84	80
O=C(N/N=C/C=C\c1ccccc1[N+](=O)[O-])c1cccs1	x	x	x	79	76
O=C(NCc1ccccc1Cl)c1ccccc1Oc1ccccc1	x	x	x	103	101
C=CCOc1ccc(C=Nc2ccc(C)c(Cl)c2)c(O)c1	x	x	x	92	100
O=C(c1ccc(Cl)c(S(=O)(=O)NCc2ccco2)c1)N1CCN(c2ccccc2F)CC1	21*	81	73	67	59
CCCn1c2ccc(/C(C)=N\O)cc2c2cc(/C(C)=N/O)ccc21	27*	90	83	72	80
O=C(O)CCC(=O)Nc1ccccc1C(=O)NCc1ccccc1	x	x	x	100	99
CCn1c(SCC(=O)N2CCOCC2)nc2sc3c(c2c1=O)CCCC3	39*	88	98	103	99
CC(=C\c1ccco1)/C=C(\C#N)C(=O)NCCc1c[nH]c2ccccc12	x	x	x	91	93
